Measured values as given in ChEMBL document CHEMBL3774386, “Synthesis and structure activity relationship investigation of triazolo[1,5-a]pyrimidines as CB2 cannabinoid receptor inverse agonists” (Eur J Med Chem, 2016).

Legend:
Cannabinoid receptor 1 = Cannabinoid receptor 1 (Homo sapiens, UniProt P21554); test: Displacement of [3H]CP-55,940 from human CB1 receptor expressed in CHO cell membranes after 90 mins by scintillation counting analysis
Cannabinoid receptor 2 [1] = target: T1, Cannabinoid receptor 2 (Homo sapiens, UniProt P34972); test: Displacement of [3H]CP-55,940 from human CB2 receptor expressed in CHO cell membranes after 60 mins by scintillation counting analysis
T1 sequence (P34972 whole entry): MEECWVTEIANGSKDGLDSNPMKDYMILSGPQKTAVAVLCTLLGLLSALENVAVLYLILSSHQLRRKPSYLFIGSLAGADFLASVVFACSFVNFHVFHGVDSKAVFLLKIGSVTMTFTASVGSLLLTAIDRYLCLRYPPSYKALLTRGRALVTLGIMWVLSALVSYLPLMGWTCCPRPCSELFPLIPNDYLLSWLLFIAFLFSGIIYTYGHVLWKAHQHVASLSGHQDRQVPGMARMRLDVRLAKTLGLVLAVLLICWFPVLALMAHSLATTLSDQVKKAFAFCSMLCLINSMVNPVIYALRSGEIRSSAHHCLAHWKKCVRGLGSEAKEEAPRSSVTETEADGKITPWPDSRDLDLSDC

CHO = test: Selectivity ratio of Ki for human CB1 receptor expressed in CHO cell membranes to Ki for human CB2 receptor expressed in CHO cell membranes; format: cell-based
Procedure, shortened: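 CHO membranes with human CB1 or CB2 in 50 mM Tris-HCl, 0.5% BSA, pH 7.4, 5 mM MgCl2, with 1 mM (CB1) or 2.5 mM (CB2) EDTA. Competition against 0.5 nM [3H]CP-55,940 at 30 °C for 90 min (CB1) or 60 min (CB2). GF/C filtration, scintillation counting. Ki from IC50 by Cheng–Prusoff; mean ± SEM, n = 4.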

Cannabinoid receptor 2 [2] = target: T1, Cannabinoid receptor 2; test: Inverse agonist activity at human CB2 receptor transfected in CHO cells assessed as increase in forksolin stimulated cAMP production at 10 uM by scintillation counting analysis relative to control; format: functional, cell-based
Cannabinoid receptor 2 [3] = target: T1, Cannabinoid receptor 2; test: Inverse agonist activity at human CB2 receptor transfected in CHO cells assessed as increase in forksolin stimulated cAMP production at 1 uM by scintillation counting analysis relative to control; format: functional, cell-based
Cannabinoid receptor 2 [4] = target: T1, Cannabinoid receptor 2; test: Inverse agonist activity at human CB2 receptor transfected in CHO cells assessed as increase in forksolin stimulated cAMP production by scintillation counting analysis; format: functional, cell-based
Procedure, shortened: (§1)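 Human CB2-transfected CHO cells detached with trypsin, 1 × 10^6 cells/assay, with forskolin and compound over a concentration curve. cAMP measured by [3H]-cAMP competition: 150 min at 4 °C, charcoal, centrifugation, supernatant counted. Expressed as % increase of forskolin-stimulated cAMP and fitted for EC50; three independent experiments in duplicate.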

Cannabinoid receptor 2 [5] = target: T1, Cannabinoid receptor 2; test: Antagonist activity at human CB2 receptor transfected in CHO cells assessed as inhibition of WIN 55,212-2 mediated suppression of forksolin induced cAMP production by scintillation counting analysis; format: functional, cell-based
Procedure, shortened: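 Human CB2-transfected CHO cells, 1 × 10^6 cells/assay, forskolin-stimulated, with WIN 55,212-2 (20 nM) plus compound over a concentration range. cAMP read by [3H]-cAMP competition: 150 min at 4 °C, charcoal separation, scintillation counting. IC50 derived from reversal of the WIN 55,212-2 inhibition; mean ± SEM of three experiments in duplicate.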

Cannabinoid receptor 2 [6] = target: T1, Cannabinoid receptor 2; test: Partial agonist activity at human CB2 receptor transfected in CHO cells assessed as forksolin stimulated cAMP production by scintillation counting analysis relative to control; format: functional, cell-based; procedure, shortened: as §1

Chain of Cannabinoid receptor 1 (P21554 whole entry): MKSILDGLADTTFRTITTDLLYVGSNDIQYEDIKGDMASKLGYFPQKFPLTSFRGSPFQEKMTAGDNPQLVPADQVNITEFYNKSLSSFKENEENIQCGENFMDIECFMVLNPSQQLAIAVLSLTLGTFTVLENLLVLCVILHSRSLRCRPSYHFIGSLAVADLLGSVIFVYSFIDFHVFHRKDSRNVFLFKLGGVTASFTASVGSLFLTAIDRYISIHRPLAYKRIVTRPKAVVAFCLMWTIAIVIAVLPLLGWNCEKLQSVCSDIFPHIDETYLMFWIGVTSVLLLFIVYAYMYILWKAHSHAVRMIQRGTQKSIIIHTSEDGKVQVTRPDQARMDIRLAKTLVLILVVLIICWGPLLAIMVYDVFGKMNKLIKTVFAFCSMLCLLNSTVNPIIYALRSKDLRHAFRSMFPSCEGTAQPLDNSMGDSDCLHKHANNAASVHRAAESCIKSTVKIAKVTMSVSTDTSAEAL

SMILES	Ki (Cannabinoid receptor 1) [µM]	Ki (Cannabinoid receptor 2 [1]) [nM]	Ratio Ki (CHO)	Emax (Cannabinoid receptor 2 [2]) [%]	Emax (Cannabinoid receptor 2 [3]) [%]	EC50 (Cannabinoid receptor 2 [4]) [nM]	IC50 (Cannabinoid receptor 2 [5]) [nM]	Emax (Cannabinoid receptor 2 [6]) [%]
CCCCCn1cc(C(=O)NC23CC4CC(CC(C4)C2)C3)c(=O)n2nc(-c3ccc(OC)cc3)nc12	3.72	47	79	132	53	858	128	
CCCCCn1cc(C(=O)NC23CC4CC(CC(C4)C2)C3)c(=O)n2nc(-c3ccccc3)nc12			146	132	53	161	8.6	
CCCCCn1cc(C(=O)NC2CCCCCC2)c(=O)n2nc(N3CCN(C)CC3)nc12	> 10	982	> 10					
C=CCN(CC=C)c1nc2n(CCCCC)cc(C(=O)NC3CCCCC3)c(=O)n2n1	> 10	1350	> 7					
CCCCCn1cc(C(=O)NC2CCCCC2)c(=O)n2nc(N3CCN(C)CC3)nc12	> 10	> 10000	> 188					
CCCCCn1cc(C(=O)NC23CC4CC(CC(C4)C2)C3)c(=O)n2nc(SC)nc12	> 10	47	> 213	132	53	494	139	
CCCCCn1cc(C(=O)NC23CC4CC(C)(CC(C)(C4)C2)C3)c(=O)n2ncnc12	0.622	25	25	132	53	88		60
CCCCCn1cc(C(=O)NC2CCCCCC2)c(=O)n2nc(N3CCOCC3)nc12	> 10	566	> 18					
CCCCCn1cc(C(=O)NC2CCCCCC2)c(=O)n2nc(-c3ccc(C)cc3)nc12	6.35	22	289	132	53	393	64	
CCCCCn1cc(C(=O)NC23CC4CC(CC(C4)C2)C3)c(=O)n2nc(C)nc12	0.471	383	1	132	53	2080	865	
CCCCCn1cc(C(=O)NC23CC4CC(CC(C4)C2)C3)c(=O)n2nc(N3CCOCC3)nc12	> 10	53	140	132	53	670	162	
CCCCCn1cc(C(=O)NC23CC4CC(CC(C4)C2)C3)c(=O)n2ncnc12			36	132	53			57
CCCCCn1cc(C(=O)NC2CCCCC2)c(=O)n2nc(SC)nc12	> 10	716	> 14					
CCCCCn1cc(C(=O)NC23CC4CC(CC(C4)C2)C3)c(=O)n2nc(-c3ccc(Cl)cc3)nc12	5.22	11.3	462	223		637	24.6	
CCCCCn1cc(C(=O)NC23CC4CC(C)(CC(C)(C4)C2)C3)c(=O)n2nc(-c3ccccc3)nc12	0.653	8.4	77	243		489	18.4	
CCCCCn1cc(C(=O)NC2CCCCC2)c(=O)n2nc(N(C)Cc3ccccc3)nc12	> 10	1330	> 7					
CCCCCn1cc(C(=O)NC23CC4CC(CC(C4)C2)C3)c(=O)n2nc(N(C)Cc3ccccc3)nc12	> 10	21	> 476	132	53	453	29	
CCCCCn1cc(C(=O)NC23CC4CC(CC(C4)C2)C3)c(=O)n2nc(-c3ccco3)nc12	1.17	45	26	132	53	771	124	
CCCCCn1cc(C(=O)NC2CCCCCC2)c(=O)n2nc(-c3ccccc3)nc12	2.48	48	52	132	53	849	142	
CCCCCn1cc(C(=O)NC2CCCCC2)c(=O)n2nc(-c3ccc(OC)cc3)nc12	5.85	96	61					
CCCCCn1cc(C(=O)NC23CC4CC(CC(C4)C2)C3)c(=O)n2nc(-c3cccnc3)nc12	> 10	228	> 44					
CCCCCn1cc(C(=O)NC2CCCCC2)c(=O)n2nc(N3CCOCC3)nc12	> 10	> 10000						
C=CCN(CC=C)c1nc2n(CCCCC)cc(C(=O)NC34CC5CC(CC(C5)C3)C4)c(=O)n2n1	> 10	158	> 63					
CCCCCn1cc(C(=O)NC2CCCCC2)c(=O)n2nc(-c3ccc(Cl)cc3)nc12	4.72	117	40					
CCCCCn1cc(C(=O)NC2CCCCCC2)c(=O)n2ncnc12	0.717	514	1					
CCCCCn1cc(C(=O)NC2CCCCC2)c(=O)n2nc(-c3ccc(C)cc3)nc12	> 10	31	> 323	132	53	464	79	
CCCCCn1cc(C(=O)NC2CCCCC2)c(=O)n2nc(-c3ccccc3)nc12	3.21	43	75	132	53	756	111	
Cc1c(C(=O)c2cccc3ccccc23)c2cccc3c2n1[C@H](CN1CCOCC1)CO3				132	53			
CCCCCn1cc(C(=O)NC2CCCCC2)c(=O)n2nc(C)nc12	0.488	674	1					
CCCCCn1cc(C(=O)NC23CC4CC(CC(C4)C2)C3)c(=O)n2nc(-c3ccc(C)cc3)nc12	1.52	6.8	223	256		652	12.6	
